From PubChem
TCR CD3 inh: inhibitors of human TCR-CD3 interaction; AID 651800; inhibition, % at 9.4 µM; 0.37% of 360,000 active; TAMRA-labeled TCR probe fluorescence, biochemical; in the data active = inhibition above about 19%;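 also: recombinant mutant TCR 2C K166C tagged with TAMRA read by polarization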
PRMT1 inh: blocks human protein arginine methyltransferase 1 | Q99873 | recombinant PRMT1, activity-based probe fluorescence polarization | inhibition, % at 2.79 µM | 1.3% of 370,000 active | AID 652257;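 active = inhibition above about 21% made by adding two undisclosed values, limit read from the data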
SIAE primary: inhibitors of human sialic acid acetylesterase SIAE; Q9HAT2; inhibition, % at 9.66 µM; AID 1053197; SIAE FP-Rh probe binding, fluorescence polarization; 0.69% of 370,000 active;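 active = inhibition above a cutoff: mean of compounds within the control limits plus 3 SD of those, cut at about 17% in these data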
HTRA1 inhibitor: inhibitors of human serine peptidase HTRA1; Q92743; recombinant HTRA1, FP-rhodamine activity-based probe, fluorescence polarization; inhibition, % at 5.96 µM; 0.5% of 340,000 active; AID 504803; in the data active = inhibition above about 36%
ABHD4 inh: inhibitors of mouse ABHD4; Q8VD66; purified mABHD4, FP-Rh probe fluorescence polarization; inhibition, % at 8.92 µM; 0.54% of 370,000 active; AID 720543;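 active = inhibition exceeding the mean over every tested compound plus 3 SD, cut at about 30% in these data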
Target sequence (Q8VD66 whole entry, looked up): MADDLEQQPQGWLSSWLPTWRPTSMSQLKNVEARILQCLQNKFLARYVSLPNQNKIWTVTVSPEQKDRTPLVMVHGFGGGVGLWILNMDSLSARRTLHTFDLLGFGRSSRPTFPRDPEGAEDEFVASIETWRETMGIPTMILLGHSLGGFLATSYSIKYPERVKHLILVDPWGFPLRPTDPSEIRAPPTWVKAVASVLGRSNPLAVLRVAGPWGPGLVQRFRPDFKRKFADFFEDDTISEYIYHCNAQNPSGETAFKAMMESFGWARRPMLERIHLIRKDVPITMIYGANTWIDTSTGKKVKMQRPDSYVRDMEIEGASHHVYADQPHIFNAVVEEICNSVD
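Material: mouse ABHD4 enzyme, wild type; Benchmarks: S159A mutant high control, sample median low control; Buffer or medium: HEPES pH 7.0, NaCl, Pluronic buffer; Signal: fluorescence polarization; Read-out: percent inhibition of probe binding, normalized to plate controls; Timing: pre-incubation 45 min, probe exposure 60 min, at 25 °C; Dosing: 8.92 µM, single dose.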
Hits are given with their value; – = inactive; · = no result shown; ! = not active in a repeat. The list is not random: actives were taken first. Their share in the collection is about 2.6%.

SMILES	TCR CD3 inh	PRMT1 inh	SIAE primary	HTRA1 inhibitor	ABHD4 inh
S=c1[nH]nc(-c2ccco2)n1/N=C/c1ccc(Cl)cc1Cl	–	22.2	–	–	–
COc1cccc(OC)c1C(=O)Nc1ccccc1N1CCCCC1	–	–	–	–	–
NS(=O)(=O)c1ccc(O)c(NC(=O)c2ccc([N+](=O)[O-])o2)c1	–	22	–	–	–
COc1cc(/C=C2\CCC/C(=C\c3ccc(O)c(OC)c3)C2=O)ccc1O	–	22.0	–	–	–
Cc1nn(-c2ccc(F)cc2)c2nc(N)c(C#N)c(-c3cccs3)c12	–	–	–	–	–
COC(=O)c1cc2c(c3c4cc(F)ccc4n(S(=O)(=O)c4ccc(C)cc4)c13)C(=O)N(Cc1ccc(C(F)(F)F)cc1)C2	–	–	–	·	–
COc1cc(/C=C2/S/C(=N/S(=O)(=O)c3ccccc3)NC2=O)c([N+](=O)[O-])cc1OC	–	33.5	–	–	–
O=c1cc(-c2ccc(O)c(O)c2)oc2cc(O[C@@H]3O[C@H](CO)[C@@H](O)[C@H](O)[C@H]3O)cc(O)c12	·	·	·	60	·
Nc1nc2cc(S(=O)(=O)N3CCOCC3)ccc2o1	–	–	–	–	–
Cc1noc(C)c1CSc1ccc(Br)cc1	–	–	–	–	–
Cc1ccc(C(=O)CNc2cccc([N+](=O)[O-])c2)cc1	–	–	–	–	–
O=C(Nc1ccccc1C(F)(F)F)NC1(C(=O)N2CCOCC2)CCCCC1	–	23	–	–	–
CCCCN(C)C(=O)CNC(=O)c1nn(-c2ccc(OC)cc2OC)c(=O)c2ccccc12	–	–	–	–	–
CCOc1ccc(NC(=O)CSc2nncc(=O)n2N)cc1	–	34	–	–	–
CCN(CC)CCn1c(SCC(=O)NCCC2=CCCCC2)nc2c(sc3ccccc32)c1=O	–	22	–	–	–
O=C(CCC(=O)Nc1ccc(Cl)cc1Cl)N/N=C/c1ccc([N+](=O)[O-])o1	–	23.7	–	·	–
COC(=O)CCC(=O)OC1(C)C(=O)C2=CN(CCc3ccccn3)C(c3ccc(OC)cc3)=CC2=C(Br)C1=O (stereo unspecified)	·	·	·	37.5	·
CC(=O)OCC1=C(C(=O)O)N2C(=O)C(NC(=O)C(C)Cn3nc(C)c(Cl)c3C)C2SC1 (stereo unspecified)	–	25	–	–	–
O=[N+]([O-])c1ccc(-c2ccc(C=Nc3cccc4ccccc34)o2)cc1	–	22	–	–	–
CC(=O)N1CCN(c2nnc(-c3ccccc3)c3ccccc23)CC1	–	–	–	–	–
COC(=O)C1=C(C)N(Cc2cccc(C(F)(F)F)c2)C(=NCc2ccc(OC)cc2)NC1c1ccc(Cl)cc1 (stereo unspecified)	–	–	–	·	–
O=C(CCO)c1ccc(O)cc1	27	–	–	–	–
Cc1ccc(Cl)cc1NC1=C/C(=N\S(=O)(=O)c2cccs2)c2ccccc2C1=O	–	–	–	40!	–
CC1(c2cccc3ccccc23)OC(=O)c2ccccc21 (stereo unspecified)	–	–	–	–	–
CC1(C)N([O-])c2cc([N+](=O)[O-])ccc2[N+]1=O	–	–	–	·	37
SMILES	TCR CD3 inh	PRMT1 inh	SIAE primary	HTRA1 inhibitor	ABHD4 inh
CS(=O)(=O)c1ccc2nc(NC(=O)c3ccccc3)sc2c1	–	–	–	–	–
O=C1/C(=C/c2ccco2)CCc2ccccc21	–	–	–	–	–
CC(=O)Oc1ccc(C(=O)Cc2ccc3ccccc3n2)c(O)c1C	–	–	–	–	–
CCCN1C(=O)c2[nH]nc(-c3ccccc3)c2C1c1ccc(F)cc1 (stereo unspecified)	–	22	–	·	–
COc1cc(C(=C(CC(=O)O)C(=O)O)c2ccc3c(c2)OCO3)cc(OC)c1OC	–	–	–	–	–
COCC(=O)/C=C1\Sc2ccccc2N1C	–	–	–	–	–
O=c1c2cc(F)ccc2sn1-c1ccc(F)cc1	·	·	·	–	·
S=c1nc(-c2csc3c2CCCC3)[nH][nH]1	–	21.7	–	–	–
O=C(NCCc1ccccc1)C(c1cccs1)N(C(=O)c1csnn1)C1CC1 (stereo unspecified)	–	–	17.6	–	–
CCCCn1c2ccccc2c2nnc(SCC(=O)NC3=NN=C(c4ccccc4)CS3)nc21	–	45	–	·	–
COC(=O)c1ccc2nc(-c3ccc(Cl)cc3)c(Cc3ccccc3OC)n2c1	–	–	–	·	–
CC1(C)CC(=O)C2=C(C1)OC(N)=C(C#N)C2c1ccccc1[N+](=O)[O-] (stereo unspecified)	–	23	–	–	–
Fc1ccc(C2CC(c3ccco3)=NN2c2ccccc2)cc1 (stereo unspecified)	–	–	–	–	–
S=c1[nH]nc(-c2ccc3ccccc3n2)n1-c1ccccc1	–	22.5	–	–	–
COc1cc(N)c2ncccc2c1Cl	–	–	–	–	34
Cc1sc2ccc3sccc3c2[n+]1C	–	76.5	–	–	–
Cc1c(CN2CCN(c3ncc(Cc4ccccc4)cn3)CC2)c(=O)n(-c2ccccc2)n1C	–	–	–	·	–
O=C(N[C@@H](Cc1cccnc1)C(=O)N1CCC[C@H]1C(=O)NCCc1ccccc1Cl)C1CCCC1	–	–	–	·	–
Oc1c(Br)cc(Br)c(/C=N/n2c(-c3ccccc3)n[nH]c2=S)c1Br	–	23.2	–	–	–
COc1ccccc1C1NC=C([N+](=O)[O-])C=C1[N+](=O)[O-] (stereo unspecified)	–	24	–	–	–
O=[N+]([O-])c1cc(Cl)c(O)c2ncccc12	–	–	–	55	–
Cc1ccc(S(=O)(=O)N2CCOCC2)cc1NC(=O)COC(=O)c1ccc(Cl)nc1	–	–	–	–	–
CC(OC(=O)CN1C(=O)NC2(CCCC2)C1=O)c1ccc(F)cc1 (stereo unspecified)	–	–	–	–	–
CC(C)c1ccccc1NC(=O)Nc1nc(C(N)Cc2ccc(C(F)(F)F)cc2)cs1 (stereo unspecified)	–	–	–	·	–
COc1cccc(C(NC(C)=O)c2nc(-c3ccccc3C)cs2)c1 (stereo unspecified)	–	–	–	·	–
SMILES	TCR CD3 inh	PRMT1 inh	SIAE primary	HTRA1 inhibitor	ABHD4 inh
COC(=O)c1cc2c(c3c4ccccc4n(S(=O)(=O)c4ccc(OC)cc4)c13)C(=O)N(Cc1ccccc1OC)C2	–	–	–	·	–
Nc1c(C(=O)Nc2ccccc2Cl)nnn1-c1ccc2c(c1)OCCO2	–	–	–	–	–
COCCNC(=O)c1c[nH]c2cc(OC)c(OC)cc2c1=O	–	25	–	–	–
COc1ccc(C2N(C(=O)CN3CCCC3)CCCN2S(=O)(=O)c2ccccc2)cc1 (stereo unspecified)	–	–	–	–	–
CC(=O)c1cccc(CN2CCCC(C(=O)Nc3cccc(-n4cccn4)c3)C2)c1 (stereo unspecified)	–	21.6	–	–	–
O=C(C1CCCO1)N1CCN(S(=O)(=O)c2ccc(F)cc2)CC1 (stereo unspecified)	–	24	–	–	–
COc1cc(CN2CCCC(N3CCN(c4ccccc4C)CC3)C2)ccc1O (stereo unspecified)	–	–	–	–	–
CCCCN1C(=O)CC(Sc2ncccc2C(=O)O)C1=O (stereo unspecified)	–	–	–	–	–
